Test results from ChEMBL document CHEMBL1250442, “Inhibiting gene expression at transcription start sites in chromosomal DNA with antigene RNAs” (Nat Chem Biol, 2005).

Tests used:
Format in all cases: functional
[1] = system: T47D; assay: Inhibition of PR-A mRNA gene expression in human T47D cells at 100 nM by syber green assay
How it was run: (§1)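 T47D cells plated at 80,000/well without antibiotics two days before Oligofectamine transfection with agRNA duplex (25 or 100 nM final); medium changed at 24 h, harvest day 5 unless stated otherwise. TRIzol total RNA; PR mRNA by real-time PCR with SYBR Green: 50 °C 2 min, 95 °C 10 min, 40 cycles 95 °C 15 s/60 °C 1 min.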

[2] = system: T47D; assay: Inhibition of PR-B mRNA gene expression in human T47D cells at 100 nM by syber green assay
How it was run: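 T47D cells in RPMI-1640 with 10% FBS, NEAA, insulin, 37 °C, 5% CO2. Plated two days before transfection without antibiotics. Oligofectamine-mediated duplex RNA transfection at 100 nM final, medium changed at 24 h, harvest five days post-transfection. Total RNA extracted with TRIzol. hPR mRNA quantified by SYBR Green qPCR: 50 °C 2 min, 95 °C 10 min, then 40 cycles of 95 °C 15 s / 60 °C 1 min.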

[3] = system: T47D; assay: Inhibition of PR-A gene expression in human T47D cells at 25 nM by syber green assay; how it was run: as §1
[4] = system: T47D; assay: Inhibition of PR-B gene expression in human T47D cells at 25 nM by syber green assay; how it was run: as §1

Structure (SMILES)	inhibition at 0.1 µM [1]	inhibition at 0.1 µM [2]	inhibition at 0.025 µM [3]	inhibition at 0.025 µM [4]
Cc1cn([C@H]2C[C@H](OP(=O)(O)OC[C@H]3O[C@@H](n4cc(C)c(=O)[nH]c4=O)C[C@@H]3O)[C@@H](COP(=O)(O)O[C@H]3[C@@H](O)[C@H](n4ccc(N)nc4=O)O[C@@H]3COP(=O)(O)O[C@H]3[C@@H](O)[C@H](n4cnc5c(=O)[nH]c(N)nc54)O[C@@H]3COP(=O)(O)O[C@H]3[C@@H](O)[C@H](n4cnc5c(N)ncnc54)O[C@@H]3COP(=O)(O)O[C@H]3[C@@H](O)[C@H](n4cnc5c(=O)[nH]c(N)nc54)O[C@@H]3COP(=O)(O)O[C@H]3[C@@H](O)[C@H](n4cnc5c(N)ncnc54)O[C@@H]3COP(=O)(O)O[C@H]3[C@@H](O)[C@H](n4ccc(N)nc4=O)O[C@@H]3COP(=O)(O)O[C@H]3[C@@H](O)[C@H](n4ccc(N)nc4=O)O[C@@H]3COP(=O)(O)O[C@H]3[C@@H](O)[C@H](n4ccc(=O)[nH]c4=O)O[C@@H]3COP(=O)(O)O[C@H]3[C@@H](O)[C@H](n4cnc5c(=O)[nH]c(N)nc54)O[C@@H]3COP(=O)(O)O[C@H]3[C@@H](O)[C@H](n4cnc5c(N)ncnc54)O[C@@H]3COPO[C@H]3[C@@H](O)[C@H](n4ccc(N)nc4=O)O[C@@H]3COP(=O)(O)O[C@H]3[C@@H](O)[C@H](n4cnc5c(=O)[nH]c(N)nc54)O[C@@H]3COP(=O)(O)O[C@H]3[C@@H](O)[C@H](n4cnc5c(=O)[nH]c(N)nc54)O[C@@H]3COP(=O)(O)O[C@H]3[C@@H](O)[C@H](n4cnc5c(=O)[nH]c(N)nc54)O[C@@H]3COP(=O)(O)O[C@H]3[C@@H](O)[C@H](n4ccc(=O)[nH]c4=O)O[C@@H]3COP(=O)(O)O[C@H]3[C@@H](O)[C@H](n4ccc(N)nc4=O)O[C@@H]3COP(=O)(O)O[C@H]3[C@@H](O)[C@H](n4ccc(=O)[nH]c4=O)O[C@@H]3COP(=O)(O)O[C@H]3[C@@H](O)[C@H](n4ccc(N)nc4=O)O[C@@H]3COP(=O)(O)O[C@H]3[C@@H](O)[C@H](n4ccc(=O)[nH]c4=O)O[C@@H]3CO)O2)c(=O)[nH]c1=O (some centres not stated)	< 20%	< 20%		
Cc1cn([C@@H]2O[C@H](COP(=O)(O)O[C@H]3C[C@H](n4cc(C)c(=O)[nH]c4=O)O[C@@H]3COP(=O)(O)O[C@H]3[C@@H](O)[C@H](n4ccc(N)nc4=O)O[C@@H]3COP(=O)(O)O[C@H]3[C@@H](O)[C@H](n4cnc5c(=O)[nH]c(N)nc54)O[C@@H]3COP(=O)(O)O[C@H]3[C@@H](O)[C@H](n4cnc5c(N)ncnc54)O[C@@H]3COP(=O)(O)O[C@H]3[C@@H](O)[C@H](n4ccc(N)nc4=O)O[C@@H]3COP(=O)(O)O[C@H]3[C@@H](O)[C@H](n4cnc5c(N)ncnc54)O[C@@H]3COP(=O)(O)O[C@H]3[C@@H](O)[C@H](n4ccc(N)nc4=O)O[C@@H]3COP(=O)(O)O[C@H]3[C@@H](O)[C@H](n4ccc(N)nc4=O)O[C@@H]3COP(=O)(O)O[C@H]3[C@@H](O)[C@H](n4ccc(=O)[nH]c4=O)O[C@@H]3COP(=O)(O)O[C@H]3[C@@H](O)[C@H](n4cnc5c(=O)[nH]c(N)nc54)O[C@@H]3COP(=O)(O)OC3[C@@H](O)[C@H](n4cnc5c(N)ncnc54)O[C@@H]3COP(=O)(O)O[C@H]3[C@@H](O)[C@H](n4ccc(N)nc4=O)O[C@@H]3COP(=O)(O)O[C@H]3[C@@H](O)[C@H](n4cnc5c(=O)[nH]c(N)nc54)O[C@@H]3COP(=O)(O)O[C@H]3[C@@H](O)[C@H](n4cnc5c(=O)[nH]c(N)nc54)O[C@@H]3COP(=O)(O)O[C@H]3[C@@H](O)[C@H](n4cnc5c(=O)[nH]c(N)nc54)O[C@@H]3COP(=O)(O)O[C@H]3[C@@H](O)[C@H](n4ccc(=O)[nH]c4=O)O[C@@H]3COP(=O)(O)O[C@H]3[C@@H](O)[C@H](n4ccc(N)nc4=O)O[C@@H]3COP(=O)(O)O[C@H]3[C@@H](O)[C@H](n4ccc(=O)[nH]c4=O)O[C@@H]3COP(=O)(O)O[C@H]3[C@@H](O)[C@H](n4cnc5c(=O)[nH]c(N)nc54)O[C@@H]3COP(=O)(O)O[C@H]3[C@@H](O)[C@H](n4ccc(=O)[nH]c4=O)O[C@@H]3CO)[C@@H](O)[C@H]2O)c(=O)[nH]c1=O (some centres not stated)	67%	91%	53%	75%
Cc1cn([C@H]2C[C@H](OP(=O)(O)OC[C@H]3O[C@@H](n4cnc5c(=O)[nH]c(N)nc54)C[C@@H]3OP(=O)(O)OC[C@H]3O[C@@H](n4cc(C)c(=O)[nH]c4=O)C[C@@H]3OP(=O)(O)OC[C@H]3O[C@@H](n4ccc(N)nc4=O)C[C@@H]3OP(=O)(O)OC[C@H]3O[C@@H](n4cc(C)c(=O)[nH]c4=O)C[C@@H]3OP(=O)(O)OC[C@H]3O[C@@H](n4cnc5c(=O)[nH]c(N)nc54)C[C@@H]3OP(=O)(O)OC[C@H]3O[C@@H](n4cnc5c(=O)[nH]c(N)nc54)C[C@@H]3OP(=O)(O)OC[C@H]3O[C@@H](n4ccc(N)nc4=O)C[C@@H]3OP(=O)(O)OC[C@H]3O[C@@H](n4ccc(N)nc4=O)C[C@@H]3OP(=O)(O)OC[C@H]3O[C@@H](n4cnc5c(N)ncnc54)C[C@@H]3OP(=O)(O)OC[C@H]3O[C@@H](n4cnc5c(=O)[nH]c(N)nc54)C[C@@H]3OP(=O)(O)OC[C@H]3O[C@@H](n4cc(C)c(=O)[nH]c4=O)C[C@@H]3OP(=O)(O)OC[C@H]3O[C@@H](n4ccc(N)nc4=O)C[C@@H]3OP(=O)(O)OC[C@H]3O[C@@H](n4ccc(N)nc4=O)C[C@@H]3OP(=O)(O)OC[C@H]3O[C@@H](n4cnc5c(N)ncnc54)C[C@@H]3OP(=O)(O)OC[C@H]3O[C@@H](n4ccc(N)nc4=O)C[C@@H]3OP(=O)(O)OC[C@H]3O[C@@H](n4cnc5c(N)ncnc54)C[C@@H]3OP(=O)(O)OC[C@H]3O[C@@H](n4cnc5c(=O)[nH]c(N)nc54)C[C@@H]3OP(=O)(O)OC[C@H]3O[C@@H](n4ccc(N)nc4=O)C[C@@H]3OP(=O)(O)OC[C@H]3O[C@@H](n4cc(C)c(=O)[nH]c4=O)C[C@@H]3OP(=O)(O)OC[C@H]3O[C@@H](n4cc(C)c(=O)[nH]c4=O)C[C@@H]3O)[C@@H](CO)O2)c(=O)[nH]c1=O	< 20%	< 20%		
Cc1cn([C@H]2C[C@H](OP(=O)(O)OC[C@H]3O[C@@H](n4cc(C)c(=O)[nH]c4=O)C[C@@H]3O)[C@@H](COP(=O)(O)O[C@H]3[C@@H](O)[C@H](n4ccc(N)nc4=O)O[C@@H]3COP(=O)(O)O[C@H]3[C@@H](O)[C@H](n4cnc5c(=O)[nH]c(N)nc54)O[C@@H]3COP(=O)(O)O[C@H]3[C@@H](O)[C@H](n4cnc5c(N)ncnc54)O[C@@H]3COP(=O)(O)O[C@H]3[C@@H](O)[C@H](n4ccc(N)nc4=O)O[C@@H]3COP(=O)(O)O[C@H]3[C@@H](O)[C@H](n4cnc5c(N)ncnc54)O[C@@H]3COP(=O)(O)O[C@H]3[C@@H](O)[C@H](n4cnc5c(=O)[nH]c(N)nc54)O[C@@H]3COP(=O)(O)O[C@H]3[C@@H](O)[C@H](n4ccc(N)nc4=O)O[C@@H]3COP(=O)(O)O[C@H]3[C@@H](O)[C@H](n4ccc(=O)[nH]c4=O)O[C@@H]3COP(=O)(O)O[C@H]3[C@@H](O)[C@H](n4cnc5c(=O)[nH]c(N)nc54)O[C@@H]3COP(=O)(O)O[C@H]3[C@@H](O)[C@H](n4cnc5c(N)ncnc54)O[C@@H]3COP(=O)(O)O[C@H]3[C@@H](O)[C@H](n4ccc(N)nc4=O)O[C@@H]3COP(=O)(O)O[C@H]3[C@@H](O)[C@H](n4ccc(N)nc4=O)O[C@@H]3COP(=O)(O)O[C@H]3[C@@H](O)[C@H](n4cnc5c(=O)[nH]c(N)nc54)O[C@@H]3COP(=O)(O)O[C@H]3[C@@H](O)[C@H](n4ccc(N)nc4=O)O[C@@H]3COP(=O)(O)O[C@H]3[C@@H](O)[C@H](n4ccc(=O)[nH]c4=O)O[C@@H]3COP(=O)(O)O[C@H]3[C@@H](O)[C@H](n4ccc(N)nc4=O)O[C@@H]3COP(=O)(O)O[C@H]3[C@@H](O)[C@H](n4ccc(=O)[nH]c4=O)O[C@@H]3COP(=O)(O)O[C@H]3[C@@H](O)[C@H](n4cnc5c(=O)[nH]c(N)nc54)O[C@@H]3COP(=O)(O)O[C@H]3[C@@H](O)[C@H](n4ccc(=O)[nH]c4=O)O[C@@H]3CO)O2)c(=O)[nH]c1=O	< 20%	< 20%		
Cc1cn([C@H]2C[C@H](OP(=O)(O)OC[C@H]3O[C@@H](n4cnc5c(=O)[nH]c(N)nc54)C[C@@H]3OP(=O)(O)OC[C@H]3O[C@@H](n4cc(C)c(=O)[nH]c4=O)C[C@@H]3OP(=O)(O)OC[C@H]3O[C@@H](n4ccc(N)nc4=O)C[C@@H]3OP(=O)(O)OC[C@H]3O[C@@H](n4cc(C)c(=O)[nH]c4=O)C[C@@H]3OP(=O)(O)OC[C@H]3O[C@@H](n4cnc5c(=O)[nH]c(N)nc54)C[C@@H]3OP(=O)(O)OC[C@H]3O[C@@H](n4cnc5c(=O)[nH]c(N)nc54)C[C@@H]3OP(=O)(O)OC[C@H]3O[C@@H](n4ccc(N)nc4=O)C[C@@H]3OP(=O)(O)OC[C@H]3O[C@@H](n4ccc(N)nc4=O)C[C@@H]3OP(=O)(O)OC[C@H]3O[C@@H](n4cnc5c(N)ncnc54)C[C@@H]3OP(=O)(O)OC[C@H]3O[C@@H](n4cnc5c(=O)[nH]c(N)nc54)C[C@@H]3OP(=O)(O)OC[C@H]3O[C@@H](n4cc(C)c(=O)[nH]c4=O)C[C@@H]3OP(=O)(O)OC[C@H]3O[C@@H](n4ccc(N)nc4=O)C[C@@H]3OP(=O)(O)OC[C@H]3O[C@@H](n4ccc(N)nc4=O)C[C@@H]3OP(=O)(O)OC[C@H]3O[C@@H](n4cnc5c(N)ncnc54)C[C@@H]3OP(=O)(O)OC[C@H]3O[C@@H](n4ccc(N)nc4=O)C[C@@H]3OP(=O)(O)OC[C@H]3O[C@@H](n4cnc5c(N)ncnc54)C[C@@H]3OP(=O)(O)OC[C@H]3O[C@@H](n4cnc5c(=O)[nH]c(N)nc54)C[C@@H]3OP(=O)(O)OC[C@H]3O[C@@H](n4ccc(N)nc4=O)C[C@@H]3O)[C@@H](CO)O2)c(=O)[nH]c1=O	< 20%	< 20%		
